Here are results for 8 molecules from ChEMBL document CHEMBL3860039, “Structure-Activity Relationship and Signaling of New Chimeric CXCR4 Agonists” (J Med Chem, 2016).

For orientation: IC50 means the concentration that gives 50% inhibition. What is called EC50 is the concentration needed to bring the measured effect to its halfway point. A low value points to higher potency in that assay. The Emax is the greatest response seen or fitted, relative to the assay's reference.

Holding throughout (type): cell-based
The target in assay [1] is T1, C-X-C chemokine receptor type 4 (Homo sapiens, UniProt P61073). The assay is described as follows: Agonist activity at CXCR4 in human REH cells assessed as induction of chemotaxis incubated for 3 hrs by transwell migration assay. The essentials:
(§1)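 REH acute lymphoblastic B-cell leukaemia cells washed in RPMI; 100 000 cells in RPMI + 0.2% BSA seeded on top of 5 μm pore polycarbonate transwell, peptide dilutions in same medium in bottom chamber; 3 h, 37 °C, 5% CO2. Migrated cells in lower chamber counted by automated counter, expressed as % of seeded cells; peak = concentration giving maximal migration. Three experiments in triplicate.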

Assay [2] has as its target T1, C-X-C chemokine receptor type 4. The assay is described as follows: Agonist activity at CXCR4 in human REH cells assessed as optimal concentration causing maximum induction of chemotaxis incubated for 3 hrs by transwell migration assay. In a few lines:
as §1

For assay [3] the target is unchanged. The assay is described as follows: Displacement of [125I]-CXCL12 from HA-tagged human recombinant CXCR4 expressed in HEK293 cells incubated for 1 hr by gamma-radiation counting analysis. In general terms: In a radioligand displacement assay an active substance lowers the binding of a labelled ligand.
Assay [4] shares this target. The assay is described as follows: Agonist activity at HA-tagged human CXCR4 receptor expressed in HEK293 cells co-transfected with Galphai1-91-RlucII, Gbeta1, and GFP10-G-gamma1 incubated for 7 mins by Galpha1 protein activation-based BRET assay. In a few lines: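 HEK293 cells (3 × 10^6 per 100 mm dish) co-transfected via polyethylenimine with HA-hCXCR4 plus Gαi1-91-RlucII, Gβ1, GFP10-Gγ1; replated at 24 h, 100 000 cells/well. At 48 h, washed in HBSS/0.1% BSA, exposed to ligand 10−12 to 10−5 M for 7 min, then coelenterazine-400A 5 μM final; BRET2 515/400 nm ratio. EC50 (Gαi dissociation) and Emax from three experiments in triplicate.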
(In general: Bioluminescence resonance energy transfer reports proximity on the nanometre scale.)

T1 sequence (P61073 whole entry): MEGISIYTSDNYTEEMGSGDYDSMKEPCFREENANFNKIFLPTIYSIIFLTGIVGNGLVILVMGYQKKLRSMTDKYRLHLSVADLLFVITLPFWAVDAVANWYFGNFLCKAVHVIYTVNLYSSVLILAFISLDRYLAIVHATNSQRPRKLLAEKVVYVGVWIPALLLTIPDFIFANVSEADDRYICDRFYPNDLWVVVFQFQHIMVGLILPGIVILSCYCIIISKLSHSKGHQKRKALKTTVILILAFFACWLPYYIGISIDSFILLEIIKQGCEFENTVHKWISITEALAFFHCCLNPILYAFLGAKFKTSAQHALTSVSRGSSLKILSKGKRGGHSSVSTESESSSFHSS

`CC(C)C[C@H](NC(=O)[C@H](CO)NC(=O)[C@@H](NC(=O)[C@@H]1CCCN1C(=O)[C@@H](N)CCCCN)C(C)C)C(=O)N[C@@H](CO)C(=O)N[C@@H](Cc1ccc(O)cc1)C(=O)N[C@@H](C)C(=O)N[C@@H](CO)C(=O)N[C@@H](C)C(=O)NCCCC[C@H](NC(=O)[C@@H]1CSSC[C@H](NC(=O)[C@H](Cc2ccc3ccccc3c2)NC(=O)[C@H](CCCNC(=N)N)NC(=O)[C@@H](N)CCCNC(=N)N)C(=O)N[C@@H](Cc2ccc(O)cc2)C(=O)N[C@@H](CCCNC(=N)N)C(=O)N[C@@H](CCCCN)C(=O)N[C@H](CCCCN)C(=O)N2CCC[C@H]2C(=O)N[C@@H](Cc2ccc(O)cc2)C(=O)N[C@@H](CCCNC(=N)N)C(=O)N[C@@H](CCCNC(=N)N)C(=O)N1)C(=O)O`: in assay [1], the %max came out at 16%. In addition, the Activity in assay [2] turned out to be 10000 nM. Besides, in assay [3], the IC50 is 300 nM. In addition, in assay [4], the midpoint of the response, the EC50, lay at 40 nM and the Emax was determined as 25%.
The like results for `CC(C)C[C@H](NC(=O)[C@H](CO)NC(=O)[C@H](Cc1ccc2ccccc2c1)NC(=O)[C@@H]1CCCN1C(=O)[C@@H](N)CCCCN)C(=O)N[C@@H](CO)C(=O)N[C@@H](Cc1ccc(O)cc1)C(=O)N[C@@H](CCCNC(=N)N)C(=O)N[C@@H](CO)C(=O)N[C@@H](C)C(=O)NCCCC[C@H](NC(=O)[C@@H]1CSSC[C@H](NC(=O)[C@H](Cc2ccc3ccccc3c2)NC(=O)[C@H](CCCNC(=N)N)NC(=O)[C@@H](N)CCCNC(=N)N)C(=O)N[C@@H](Cc2ccc(O)cc2)C(=O)N[C@@H](CCCNC(=N)N)C(=O)N[C@@H](CCCCN)C(=O)N[C@H](CCCCN)C(=O)N2CCC[C@H]2C(=O)N[C@@H](Cc2ccc(O)cc2)C(=O)N[C@@H](CCCNC(=N)N)C(=O)N[C@@H](CCCNC(=N)N)C(=O)N1)C(=O)O` were, in that order, 47%, 10 nM, 64 nM, 152 nM and 43%.
Take `CC(C)C[C@H](NC(=O)[C@H](CO)NC(=O)[C@@H](NC(=O)[C@@H]1CCCN1C(=O)[C@@H](N)CCCCN)C(C)C)C(=O)N[C@@H](CO)C(=O)N[C@@H](Cc1ccc(N)cc1)C(=O)N[C@@H](CCCNC(=N)N)C(=O)N[C@@H](CO)C(=O)N[C@@H](C)C(=O)NCCCC[C@H](NC(=O)[C@@H]1CSSC[C@H](NC(=O)[C@H](Cc2ccc3ccccc3c2)NC(=O)[C@H](CCCNC(=N)N)NC(=O)[C@@H](N)CCCNC(=N)N)C(=O)N[C@@H](Cc2ccc(O)cc2)C(=O)N[C@@H](CCCNC(=N)N)C(=O)N[C@@H](CCCCN)C(=O)N[C@H](CCCCN)C(=O)N2CCC[C@H]2C(=O)N[C@@H](Cc2ccc(O)cc2)C(=O)N[C@@H](CCCNC(=N)N)C(=O)N[C@@H](CCCNC(=N)N)C(=O)N1)C(=O)O`: the %max in assay [1] was found to be 27%. In assay [2], the Activity was 10 nM. Also, the IC50 in assay [3] was determined as 94 nM. In assay [4], this molecule displayed an EC50 of 83 nM and an Emax of 33%.
Regarding `CC(C)C[C@H](NC(=O)[C@H](CO)NC(=O)[C@H](Cc1cc2cccc3ccc4cccc1c4c32)NC(=O)[C@@H]1CCCN1C(=O)[C@@H](N)CCCCN)C(=O)N[C@@H](CO)C(=O)N[C@@H](Cc1ccc(O)cc1)C(=O)N[C@@H](CCCNC(=N)N)C(=O)N[C@@H](CO)C(=O)N[C@@H](C)C(=O)NCCCC[C@H](NC(=O)[C@@H]1CSSC[C@H](NC(=O)[C@H](Cc2ccc3ccccc3c2)NC(=O)[C@H](CCCNC(=N)N)NC(=O)[C@@H](N)CCCNC(=N)N)C(=O)N[C@@H](Cc2ccc(O)cc2)C(=O)N[C@@H](CCCNC(=N)N)C(=O)N[C@@H](CCCCN)C(=O)N[C@H](CCCCN)C(=O)N2CCC[C@H]2C(=O)N[C@@H](Cc2ccc(O)cc2)C(=O)N[C@@H](CCCNC(=N)N)C(=O)N[C@@H](CCCNC(=N)N)C(=O)N1)C(=O)O`, in assay [1], the %max came out at 45%. In addition, the Activity in assay [2] amounted to 100 nM. For the same molecule, the half-maximal inhibitory concentration (IC50) in assay [3] amounted to 90 nM. For the same molecule, in assay [4], the EC50 was determined as 74 nM and the maximal effect (Emax) worked out at 47%.
The like results for `CC(C)C[C@H](NC(=O)[C@H](CO)NC(=O)[C@@H](NC(=O)[C@@H]1CCCN1C(=O)[C@@H](N)CCCCN)C(C)C)C(=O)N[C@@H](CO)C(=O)N[C@@H](Cc1ccc(OCc2ccccc2)cc1)C(=O)N[C@@H](CCCNC(=N)N)C(=O)N[C@@H](CO)C(=O)N[C@@H](C)C(=O)NCCCC[C@H](NC(=O)[C@@H]1CSSC[C@H](NC(=O)[C@H](Cc2ccc3ccccc3c2)NC(=O)[C@H](CCCNC(=N)N)NC(=O)[C@@H](N)CCCNC(=N)N)C(=O)N[C@@H](Cc2ccc(O)cc2)C(=O)N[C@@H](CCCNC(=N)N)C(=O)N[C@@H](CCCCN)C(=O)N[C@H](CCCCN)C(=O)N2CCC[C@H]2C(=O)N[C@@H](Cc2ccc(O)cc2)C(=O)N[C@@H](CCCNC(=N)N)C(=O)N[C@@H](CCCNC(=N)N)C(=O)N1)C(=O)O` were, in that order, 76%, 100 nM, 102 nM, 138 nM and 79%.
For `CC(C)C[C@H](NC(=O)[C@H](CO)NC(=O)[C@H](Cc1ccc(C(=O)c2ccccc2)cc1)NC(=O)[C@@H]1CCCN1C(=O)[C@@H](N)CCCCN)C(=O)N[C@@H](CO)C(=O)N[C@@H](Cc1ccc(O)cc1)C(=O)NCCOCCOCCOCCC(=O)NCCCC[C@H](NC(=O)[C@@H]1CSSC[C@H](NC(=O)[C@H](Cc2ccc3ccccc3c2)NC(=O)[C@H](CCCNC(=N)N)NC(=O)[C@@H](N)CCCNC(=N)N)C(=O)N[C@@H](Cc2ccc(O)cc2)C(=O)N[C@@H](CCCNC(=N)N)C(=O)N[C@@H](CCCCN)C(=O)N[C@H](CCCCN)C(=O)N2CCC[C@H]2C(=O)N[C@@H](Cc2ccc(O)cc2)C(=O)N[C@@H](CCCNC(=N)N)C(=O)N[C@@H](CCCNC(=N)N)C(=O)N1)C(=O)O`, in assay [1], the %max turned out to be 40%. Further, the Activity in assay [2] is 100 nM. Further, in assay [3], the IC50 was 112 nM. In assay [4], this molecule came in with an EC50 of 207 nM and an Emax of 75%.
For `CC(C)C[C@H](NC(=O)[C@H](CO)NC(=O)[C@@H](NC(=O)[C@@H]1CCCN1C(=O)[C@@H](N)CCCCN)C(C)(C)C)C(=O)N[C@@H](CO)C(=O)N[C@@H](Cc1ccc(O)cc1)C(=O)N[C@@H](CCCNC(=N)N)C(=O)N[C@@H](CO)C(=O)N[C@@H](C)C(=O)NCCCC[C@H](NC(=O)[C@@H]1CSSC[C@H](NC(=O)[C@H](Cc2ccc3ccccc3c2)NC(=O)[C@H](CCCNC(=N)N)NC(=O)[C@@H](N)CCCNC(=N)N)C(=O)N[C@@H](Cc2ccc(O)cc2)C(=O)N[C@@H](CCCNC(=N)N)C(=O)N[C@@H](CCCCN)C(=O)N[C@H](CCCCN)C(=O)N2CCC[C@H]2C(=O)N[C@@H](Cc2ccc(O)cc2)C(=O)N[C@@H](CCCNC(=N)N)C(=O)N[C@@H](CCCNC(=N)N)C(=O)N1)C(=O)O` the same measures were 21%, 100 nM, 84 nM, 15 nM and 36%.
For `CC(C)C[C@H](NC(=O)[C@H](CO)NC(=O)[C@@H](NC(=O)[C@@H]1CCCN1C(=O)[C@@H](N)CCCCN)C(C)C)C(=O)N[C@@H](CO)C(=O)N[C@@H](Cc1ccc([N+](=O)[O-])cc1)C(=O)N[C@@H](CCCNC(=N)N)C(=O)N[C@@H](CO)C(=O)N[C@@H](C)C(=O)NCCCC[C@H](NC(=O)[C@@H]1CSSC[C@H](NC(=O)[C@H](Cc2ccc3ccccc3c2)NC(=O)[C@H](CCCNC(=N)N)NC(=O)[C@@H](N)CCCNC(=N)N)C(=O)N[C@@H](Cc2ccc(O)cc2)C(=O)N[C@@H](CCCNC(=N)N)C(=O)N[C@@H](CCCCN)C(=O)N[C@H](CCCCN)C(=O)N2CCC[C@H]2C(=O)N[C@@H](Cc2ccc(O)cc2)C(=O)N[C@@H](CCCNC(=N)N)C(=O)N[C@@H](CCCNC(=N)N)C(=O)N1)C(=O)O` the same measures were 48%, 10 nM, 109 nM, 62 nM and 73%.
